Experimental data reported in ChEMBL document CHEMBL1125275, “2-[(arylmethyl) amino]-2-methyl-1,3-propanediol DNA intercalators. An examination of the effects of aromatic ring variation on antitumor activity and DNA binding” (J Med Chem, 1991).
Activity calls are given as the source filed them. The calls are words filed in the database; no cut-off is given here.

Assays:
Mus musculus [1] = species on record: Mus musculus; experiment: Number of animals survived after 30 days of treatment; 0/6.; type: functional
Mus musculus [2] = species on record: Mus musculus; experiment: Percent increase in life span (% ILS) was tested at optimal dose.; type: functional
How it was run: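 In vivo murine P388 lymphocytic leukemia screen; antitumor effect read as percent increase in life span (% ILS).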

P388 [3] = experiment: Lethal dose in murine lymphocytic leukemia P388 cells; type: functional, Mus musculus
P388 [4] = experiment: Antitumor activity in murine lymphocytic leukemia P388 cells; type: functional, Mus musculus
How it was run: (§1)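 Preliminary in vivo antitumor screen in mice bearing murine lymphocytic leukemia P388. The read-out is percent increase in life span (% ILS). Highest nontoxic doses used in the assay are reported in parentheses.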

P388 [5] = experiment: The compound tested for the lethal dose in murine lymphocytic leukemia P388.; type: ADME; details: mouse
Mus musculus [6] = species on record: Mus musculus; experiment: Number of animals survived after 60 days; 0/6; type: functional
Mus musculus [7] = species on record: Mus musculus; experiment: Number of animals survived after 30 days; 2/6; type: functional
Mus musculus [8] = species on record: Mus musculus; experiment: Percent increase in life span (% ILS) was tested at optimal dose; I indicates inactive; type: functional, organism-based; how it was run: as §1
P388 [9] = experiment: The compound tested for the highest non-toxic dose in murine lymphocytic leukemia P388.; type: functional, Mus musculus
How it was run: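 In vivo murine P388 lymphocytic leukemia screen; the value reported is the highest nontoxic dose used in the assay.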

Mus musculus [10] = species on record: Mus musculus; experiment: Number of animals survived after 30 days; 6/8; type: functional
Mus musculus [11] = species on record: Mus musculus; experiment: Number of animals survived after 60 days; 3/6; type: functional
Mus musculus [12] = species on record: Mus musculus; experiment: Number of animals survived after 30 days; 3/6; type: functional
Mus musculus [13] = species on record: Mus musculus; experiment: Number of animals survived after 30 days; 4/6; type: functional
Mus musculus [14] = species on record: Mus musculus; experiment: Number of animals survived after 30 days; 1/6; type: functional
Mus musculus [15] = species on record: Mus musculus; experiment: Number of animals survived after 30 days; type: functional

CC(CO)(CO)NCc1c2ccccc2c2ccc3cccc4ccc1c2c43
No. of animals survived (Mus musculus [1]): 0 | ILS (Mus musculus [2]): 100% | LD20 (P388 [3]): 123 mg/kg | Optimal dose (P388 [4]): 100 mg/kg

CC(CO)(CO)NCc1cc2c3c(cccc3c1)-c1ccccc1-2.Cl
No. of animals survived (Mus musculus [1]): 0 | ILS (Mus musculus [2]): 105% | LD20 (P388 [5]): 160 mg/kg | Optimal dose (P388 [4]): 160 mg/kg

CC(CO)(CO)NCc1c2ccccc2cc2cc3ccccc3cc12
No. of animals survived (Mus musculus [6]): 0 | ILS (Mus musculus [2]): 165% | LD20 (P388 [3]): 60 mg/kg | No. of animals survived (Mus musculus [7]): 2 | Optimal dose (P388 [4]): 60 mg/kg

CC(CO)(CO)NCc1ccc2c3cccc4cccc(c5cccc1c52)c43.Cl
No. of animals survived (Mus musculus [1]): 0 | ILS (Mus musculus [2]): 100% | LD20 (P388 [3]): 425 mg/kg | Optimal dose (P388 [4]): 350 mg/kg

CC(CO)(CO)NCc1ccc(-c2ccccc2)cc1.Cl
ILS (Mus musculus [8]): inactive | Optimal dose (P388 [4]): 283 mg/kg | Highest non-toxic dose (P388 [9]): 283 mg/kg

CC(CO)(CO)NCc1cc2c3ccccc3ccc2c2ccccc12 [CRISNATOL]
No. of animals survived (Mus musculus [10]): 6 | No. of animals survived (Mus musculus [11]): 3 | ILS (Mus musculus [2]): 215% | LD20 (P388 [3]): 120 mg/kg | Optimal dose (P388 [4]): 120 mg/kg

CC(CO)(CO)NCc1ccc2c3ccccc3c3ccccc3c2c1.Cl
No. of animals survived (Mus musculus [1]): 0 | ILS (Mus musculus [2]): 100% | LD20 (P388 [3]): 85 mg/kg | Optimal dose (P388 [4]): 85 mg/kg

CC(CO)(CO)NCc1ccc2ccc3ccccc3c2c1.Cl
No. of animals survived (Mus musculus [1]): 0 | ILS (Mus musculus [2]): 20% | LD20 (P388 [3]): 250 mg/kg | Optimal dose (P388 [4]): 225 mg/kg

CC(CO)(CO)NCc1ccc2ccc3cccc4ccc1c2c34.Cl
No. of animals survived (Mus musculus [1]): 0 | ILS (Mus musculus [2]): 120% | LD20 (P388 [3]): 275 mg/kg | Optimal dose (P388 [4]): 260 mg/kg

CC(CO)(CO)NCc1ccc2ccc3c4ccccc4ccc3c2c1
No. of animals survived (Mus musculus [1]): 0 | ILS (Mus musculus [2]): 20% | LD20 (P388 [3]): 110 mg/kg | Optimal dose (P388 [4]): 110 mg/kg

CC(CO)(CO)NCc1cc2ccccc2c2ccccc12.Cl
No. of animals survived (Mus musculus [1]): 0 | ILS (Mus musculus [2]): 60% | LD20 (P388 [3]): 125 mg/kg | Optimal dose (P388 [4]): 150 mg/kg

CC(CO)(CO)NCc1c2c(cc3ccccc13)Cc1ccccc1-2
No. of animals survived (Mus musculus [6]): 0 | ILS (Mus musculus [2]): 210% | No. of animals survived (Mus musculus [12]): 3 | Optimal dose (P388 [4]): 250 mg/kg | Highest non-toxic dose (P388 [9]): 250 mg/kg

CC(CO)(CO)NCc1cc2ccc3ccccc3c2c2ccccc12
No. of animals survived (Mus musculus [1]): 0 | ILS (Mus musculus [2]): 42% | LD20 (P388 [3]): 15 mg/kg | Optimal dose (P388 [4]): 7.5 mg/kg

CC(CO)(CO)NCc1ccc2c(ccc3cc4ccccc4cc32)c1
No. of animals survived (Mus musculus [1]): 0 | ILS (Mus musculus [2]): 20% | LD20 (P388 [3]): 200 mg/kg | Optimal dose (P388 [4]): 200 mg/kg

CC(CO)(CO)NCc1cccc2ccc3ccccc3c12.Cl
ILS (Mus musculus [8]): inactive | Optimal dose (P388 [4]): 269 mg/kg | Highest non-toxic dose (P388 [9]): 269 mg/kg

CC(CO)(CO)NCc1cccc2ccccc12.Cl
ILS (Mus musculus [8]): inactive | Optimal dose (P388 [4]): 180 mg/kg | Highest non-toxic dose (P388 [9]): 180 mg/kg

CC(CO)(CO)NCc1ccc2ccccc2c1.Cl
ILS (Mus musculus [8]): inactive | Optimal dose (P388 [4]): 240 mg/kg | Highest non-toxic dose (P388 [9]): 240 mg/kg

CC(CO)(CO)NCc1cccc2cc3ccccc3cc12.Cl
No. of animals survived (Mus musculus [1]): 0 | ILS (Mus musculus [2]): 125% | LD20 (P388 [3]): 110 mg/kg | Optimal dose (P388 [4]): 120 mg/kg

CCCCCCCCCCCCNC(C)(CO)CO.Cl
ILS (Mus musculus [8]): inactive | Optimal dose (P388 [4]): 75 mg/kg | Highest non-toxic dose (P388 [9]): 75 mg/kg

CC(CO)(CO)NCc1ccccc1.Cl
ILS (Mus musculus [8]): inactive | Optimal dose (P388 [4]): 350 mg/kg | Highest non-toxic dose (P388 [9]): 350 mg/kg

CC(CO)(CO)NCc1ccc2c3c1ccc1cccc(c13)C2
No. of animals survived (Mus musculus [1]): 0 | ILS (Mus musculus [2]): 45% | LD20 (P388 [3]): 300 mg/kg | Optimal dose (P388 [4]): 270 mg/kg

CC(CO)(CO)NCc1ccc(-c2ccccc2)c2ccccc12.Cl
ILS (Mus musculus [8]): inactive | Optimal dose (P388 [4]): 175 mg/kg | Highest non-toxic dose (P388 [9]): 175 mg/kg

CC(CO)(CO)NCc1cccc2c1-c1cccc3cccc-2c13.Cl
No. of animals survived (Mus musculus [1]): 0 | ILS (Mus musculus [2]): 142% | LD20 (P388 [5]): 123 mg/kg | Optimal dose (P388 [4]): 100 mg/kg

CC(CO)(CO)NCc1ccc2cccc3c2c1-c1ccccc1-3.Cl
No. of animals survived (Mus musculus [1]): 0 | ILS (Mus musculus [2]): 100% | LD20 (P388 [5]): 140 mg/kg | Optimal dose (P388 [4]): 140 mg/kg

CC(CO)(CO)NCc1c2c3c(cccc3c3ccccc13)CC2
No. of animals survived (Mus musculus [6]): 0 | ILS (Mus musculus [2]): 200% | No. of animals survived (Mus musculus [12]): 3 | LD20 (P388 [3]): 70 mg/kg | Optimal dose (P388 [4]): 60 mg/kg

CC(CO)(CO)NCc1c2ccccc2cc2ccccc12.Cl
No. of animals survived (Mus musculus [1]): 0 | ILS (Mus musculus [2]): 30% | LD20 (P388 [3]): 150 mg/kg | Optimal dose (P388 [4]): 150 mg/kg

CC(CO)(CO)NCc1ccc2c(ccc3c4ccccc4ccc23)c1
LD20 (P388 [3]): 450 mg/kg | ILS (Mus musculus [8]): inactive | Optimal dose (P388 [4]): 450 mg/kg

CC(CO)(CO)NCc1c2c3c(cccc3c3ccccc13)C=C2
No. of animals survived (Mus musculus [6]): 0 | ILS (Mus musculus [2]): 225% | LD20 (P388 [3]): 125 mg/kg | No. of animals survived (Mus musculus [13]): 4 | Optimal dose (P388 [4]): 110 mg/kg

CC(CO)(CO)NCc1cc2c3c(ccc4c3c1CCC4)CCC2.Cl
ILS (Mus musculus [8]): inactive | Optimal dose (P388 [4]): 151 mg/kg | Highest non-toxic dose (P388 [9]): 151 mg/kg

CC(CO)(CO)NCc1ccc2c(c1)Cc1ccccc1-2.Cl
ILS (Mus musculus [8]): inactive | Optimal dose (P388 [4]): 225 mg/kg | Highest non-toxic dose (P388 [9]): 225 mg/kg

CC(CO)(CO)NCc1cccc2c1ccc1ccccc12.Cl
No. of animals survived (Mus musculus [1]): 0 | ILS (Mus musculus [2]): 65% | LD20 (P388 [3]): 225 mg/kg | Optimal dose (P388 [4]): 230 mg/kg

CC(CO)(CO)NCc1cccc2c3ccccc3c3ccccc3c12.Cl
No. of animals survived (Mus musculus [1]): 0 | ILS (Mus musculus [2]): 25% | LD20 (P388 [3]): 165 mg/kg | Optimal dose (P388 [4]): 155 mg/kg

CC(CO)(CO)NCc1ccc2c(c1)-c1cccc3cccc-2c13.Cl
ILS (Mus musculus [8]): inactive | Optimal dose (P388 [4]): 150 mg/kg | Highest non-toxic dose (P388 [9]): 166 mg/kg

CC(CO)(CO)NCc1cccc2ccc3c4ccccc4ccc3c12
No. of animals survived (Mus musculus [6]): 0 | ILS (Mus musculus [2]): 120% | No. of animals survived (Mus musculus [14]): 1 | LD20 (P388 [3]): 225 mg/kg | Optimal dose (P388 [4]): 225 mg/kg

CC(CO)(CO)NCc1cc2cccc3ccc4cccc1c4c32.Cl
No. of animals survived (Mus musculus [1]): 0 | ILS (Mus musculus [2]): 45% | LD20 (P388 [3]): 40 mg/kg | Optimal dose (P388 [4]): 40 mg/kg

CC(CO)(CO)NCc1c2ccccc2cc2c1ccc1ccccc12
No. of animals survived (Mus musculus [6]): 0 | ILS (Mus musculus [2]): 180% | LD20 (P388 [3]): 220 mg/kg | No. of animals survived (Mus musculus [7]): 2 | Optimal dose (P388 [4]): 180 mg/kg

CC(CO)(CO)NCc1ccc2c3c(cccc13)-c1ccccc1-2.Cl
No. of animals survived (Mus musculus [15]): 5 | No. of animals survived (Mus musculus [11]): 3 | ILS (Mus musculus [2]): 190% | LD20 (P388 [5]): 110 mg/kg | Optimal dose (P388 [4]): 105 mg/kg

CC(CO)(CO)NCc1ccc2c(ccc3ccccc32)c1.Cl
No. of animals survived (Mus musculus [1]): 0 | ILS (Mus musculus [2]): 33% | LD20 (P388 [3]): 175 mg/kg | Optimal dose (P388 [4]): 200 mg/kg

CC(CO)(CO)NCc1ccc2cc3ccccc3cc2c1.Cl
ILS (Mus musculus [8]): inactive | Optimal dose (P388 [4]): 250 mg/kg | Highest non-toxic dose (P388 [9]): 250 mg/kg
